Measured values reported in ChEMBL document CHEMBL4014311, “Discovery of a Hepatitis C Virus NS5B Replicase Palm Site Allosteric Inhibitor (BMS-929075) Advanced to Phase 1 Clinical Studies” (J Med Chem, 2017).

Assays:
[1] = Ratio of IC50 for HCV genotype 1b […] replicase to EC50 for HCV genotype 1b infected in human HuH7 cells; design: species or system Hepatitis C virus subtype 1b
[2] = test system: Hepatitis C virus; experiment: Antiviral activity against HCV genotype 1b infected in human HuH7 cells after 3 days by luciferase reporter assay; format: functional, cell-based, Hepacivirus hominis; settings: Hepatitis C virus, genotype 1b, Huh-7, 72 h; read-out: EC50
[3] = Inhibition of HCV genotype 1b NS5B replicase expressed in Escherichia coli BL21(DE3) using polyA/biotinylated oligo(dT12) as template/primer in presence of [3H]UTP after 60 mins by SPA assay; design: species or system Hepatitis C virus subtype 1b
[4] = test system: Hepatitis C virus; experiment: Ratio of EC50 for HCV genotype 1a infected in human HuH7 cells in presence of 40% human serum to EC50 for HCV genotype 1a infected in human HuH7 cells; format: functional, Hepacivirus hominis, subtype 1a
[5] = Half life in monkey liver microsomes; format: ADME, Macaca mulatta, microsome; settings: rhesus monkey
[6] = target: T1, Cytochrome P450 2C8 (Homo sapiens, UniProt P10632); experiment: Inhibition of microsomal CYP2C8 (unknown origin); format: ADME
T1 sequence (P10632 whole entry): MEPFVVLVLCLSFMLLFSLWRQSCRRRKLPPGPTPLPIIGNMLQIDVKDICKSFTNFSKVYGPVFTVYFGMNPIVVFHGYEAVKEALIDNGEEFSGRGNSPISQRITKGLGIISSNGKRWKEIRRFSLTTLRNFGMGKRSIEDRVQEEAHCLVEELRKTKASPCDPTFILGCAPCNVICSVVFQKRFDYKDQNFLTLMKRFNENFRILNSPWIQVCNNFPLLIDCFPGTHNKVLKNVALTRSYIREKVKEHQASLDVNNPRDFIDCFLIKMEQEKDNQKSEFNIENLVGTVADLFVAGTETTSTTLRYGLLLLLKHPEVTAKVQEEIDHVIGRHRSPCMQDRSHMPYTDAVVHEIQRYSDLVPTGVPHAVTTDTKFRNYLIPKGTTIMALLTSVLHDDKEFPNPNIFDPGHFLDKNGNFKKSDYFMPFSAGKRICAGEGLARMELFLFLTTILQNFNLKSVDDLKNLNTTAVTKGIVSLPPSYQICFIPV

[7] = Drug uptake in Sprague-Dawley rat liver at 6 mg/kg, po administered via gavage after 24 hrs by LC/MS/MS analysis; format: ADME, organism-based; settings: read-out: Drug uptake
Summary of the method: (§1)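 Fasted rats were dosed orally in 90:10 PEG-400/ethanol; 6 h livers came from satellite animals. In the screening variant, n = 2 and plasma was taken to 6 h with livers at the terminal point. Livers were rinsed, blotted, weighed and homogenized in 2 volumes of 80% acetonitrile in HBSS per gram, then centrifuged. Supernatant and plasma were analysed by LC/MS/MS.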

[8] = Drug uptake in Sprague-Dawley rat liver at 6 mg/kg, po via gavage after 6 hrs by LC-MS/MS analysis; format: ADME, organism-based; settings: read-out: Drug uptake; summary of the method: as §1
[9] = target: Voltage-gated inwardly rectifying potassium channel KCNH2 (Homo sapiens, UniProt Q12809); experiment: Inhibition of human ERG by thallium flux assay
Sequence of Voltage-gated inwardly rectifying potassium channel KCNH2 (Q12809 whole entry): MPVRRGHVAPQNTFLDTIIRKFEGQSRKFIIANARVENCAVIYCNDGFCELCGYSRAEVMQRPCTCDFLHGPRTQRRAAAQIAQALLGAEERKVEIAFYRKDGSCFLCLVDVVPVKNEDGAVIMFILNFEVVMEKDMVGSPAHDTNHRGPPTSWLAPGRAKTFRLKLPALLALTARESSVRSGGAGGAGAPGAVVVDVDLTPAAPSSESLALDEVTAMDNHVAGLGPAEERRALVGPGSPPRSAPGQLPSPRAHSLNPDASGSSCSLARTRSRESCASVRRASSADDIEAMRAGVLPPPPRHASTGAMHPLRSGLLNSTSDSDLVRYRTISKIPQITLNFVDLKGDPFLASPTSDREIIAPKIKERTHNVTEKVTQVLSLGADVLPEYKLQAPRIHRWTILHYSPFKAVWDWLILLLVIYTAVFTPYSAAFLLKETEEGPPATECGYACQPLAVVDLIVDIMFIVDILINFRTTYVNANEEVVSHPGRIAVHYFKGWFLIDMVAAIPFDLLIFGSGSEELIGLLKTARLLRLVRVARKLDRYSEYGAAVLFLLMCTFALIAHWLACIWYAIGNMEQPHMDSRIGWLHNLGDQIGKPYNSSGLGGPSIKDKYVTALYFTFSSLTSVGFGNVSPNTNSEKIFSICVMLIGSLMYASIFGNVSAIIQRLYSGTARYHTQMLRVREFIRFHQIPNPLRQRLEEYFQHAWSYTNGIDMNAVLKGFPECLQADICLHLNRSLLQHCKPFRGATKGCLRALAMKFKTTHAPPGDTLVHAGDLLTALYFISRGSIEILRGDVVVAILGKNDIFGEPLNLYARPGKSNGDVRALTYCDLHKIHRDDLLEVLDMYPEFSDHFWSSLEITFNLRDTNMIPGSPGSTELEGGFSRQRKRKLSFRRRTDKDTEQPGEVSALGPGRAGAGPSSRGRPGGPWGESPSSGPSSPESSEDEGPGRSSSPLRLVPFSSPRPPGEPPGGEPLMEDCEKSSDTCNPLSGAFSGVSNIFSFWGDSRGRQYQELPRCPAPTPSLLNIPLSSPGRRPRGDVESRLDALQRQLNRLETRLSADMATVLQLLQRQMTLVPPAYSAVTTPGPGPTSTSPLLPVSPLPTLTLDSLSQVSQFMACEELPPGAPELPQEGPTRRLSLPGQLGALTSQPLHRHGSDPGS

[10] = Cytotoxicity against human HuH7 cells after 3 days by CellTiter-Blue assay; format: cell-based, Huh-7
[11] = AUC in Sprague-Dawley rat at 6 mg/kg, po administered via gavage by LC/MS/MS analysis; format: ADME, organism-based; settings: in vivo
Summary of the method: (§2)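 Rats were fasted overnight with free access to water, then dosed by gastric gavage with an […] solution in 90:10 PEG-400/ethanol (v/v), n = 3 per group. EDTA plasma was sampled predose and at 15, 30, 45, 60 min and 2, 4, 6, 8, 24 h, then assayed by LC/MS/MS. Parameters come from noncompartmental analysis: Cmax observed directly, AUC by linear/log trapezoidal summation, F as dose-normalized PO/IV AUC ratio.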

[12] = Membrane permeability at pH 7.4 by PAMPA; format: physicochemical; settings: read-out: permeability
[13] = Inhibition of HCV genotype 1b NS5B replicase C316N mutant infected in human HuH7 cells assessed as reduction of viral replication after 3 days by luciferase reporter assay; format: cell-based, Hepatitis C virus subtype 1b; settings: Hepatitis C virus, Huh-7, 72 h
[14] = Half life in rat liver microsomes; format: ADME, microsome
[15] = Ratio of drug uptake in Sprague-Dawley rat liver to plasma at 6 mg/kg, po administered via gavage after 24 hrs by LC/MS/MS analysis; format: ADME, organism-based
Summary of the method: (§3)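 Rats fasted overnight, then dosed by gavage at 6 mg/kg in 90:10 PEG-400/ethanol (v/v). Plasma sampled serially from cannula into EDTA tubes predose and at 15, 30, 45, 60 min and 2, 4, 6, 8, 24 h; n = 3. Livers removed at 6 h (satellite animals) and 24 h, homogenized in 80% acetonitrile/HBSS, assayed by LC/MS/MS. Tmax taken directly from observed data.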

[16] = target: T2, Nuclear receptor subfamily 1 group I member 2 (Homo sapiens, UniProt O75469); experiment: Transactivation of PXR (unknown origin); format: ADME
T2 sequence (O75469 whole entry): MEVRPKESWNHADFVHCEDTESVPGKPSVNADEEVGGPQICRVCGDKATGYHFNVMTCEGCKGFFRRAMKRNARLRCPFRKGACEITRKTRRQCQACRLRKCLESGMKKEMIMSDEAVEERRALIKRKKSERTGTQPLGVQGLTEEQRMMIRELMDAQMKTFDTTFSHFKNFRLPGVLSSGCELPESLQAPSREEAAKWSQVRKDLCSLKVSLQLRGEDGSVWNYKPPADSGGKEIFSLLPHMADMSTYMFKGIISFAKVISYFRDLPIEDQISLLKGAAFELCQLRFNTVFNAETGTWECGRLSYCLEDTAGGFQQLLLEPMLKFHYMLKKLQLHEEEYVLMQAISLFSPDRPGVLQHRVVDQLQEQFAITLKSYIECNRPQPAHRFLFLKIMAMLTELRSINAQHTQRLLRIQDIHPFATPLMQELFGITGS

[17] = Half life in dog liver microsomes; format: ADME, Canis lupus familiaris, microsome
[18] = Tmax in Sprague-Dawley rat at 6 mg/kg, po administered via gavage by LC/MS/MS analysis; format: ADME, organism-based; settings: in vivo; summary of the method: as §3
[19] = test system: Rattus norvegicus; experiment: Half life in Sprague-Dawley rat at 2 mg/kg,iv by LC/MS/MS analysis; format: ADME, organism-based; settings: in vivo
Summary of the method: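 A 10 min constant-rate jugular vein infusion was given in 90:10 PEG-400/ethanol (v/v), n = 3 rats. Plasma was sampled predose and at 10, 15, 30, 45, 60 min and 2, 4, 6, 8, 24 h, then assayed by LC/MS/MS. Clearance and apparent terminal t1/2 were estimated by noncompartmental analysis.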

[20] = Lipophilicity, log D of the compound at pH 6.5 by shake flask method; format: physicochemical; settings: buffer
[21] = test system: Hepatitis C virus; experiment: Ratio of EC50 for HCV genotype 1b infected in human HuH7 cells in presence of 40% human serum to EC50 for HCV genotype-1b infected in human HuH7 cells; format: functional, Hepacivirus hominis
[22] = test system: Rattus norvegicus; experiment: Volume of distribution at steady state in Sprague-Dawley rat at 2 mg/kg, iv by LC/MS/MS analysis; format: ADME, organism-based; settings: in vivo
Summary of the method: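 Rats received a 2 mg/kg IV dose in 90:10 PEG-400/ethanol as a 10 min constant-rate jugular infusion. Blood collected predose and at 10, 15, 30, 45, 60 min and 2, 4, 6, 8, 24 h; n = 3. Plasma analyzed by LC/MS/MS. Vss derived by noncompartmental analysis of IV data.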

[23] = Cmax in Sprague-Dawley rat at 6 mg/kg, po administered via gavage by LC/MS/MS analysis; format: ADME, organism-based; design: dose 6 mg/kg, route oral; settings: in vivo; summary of the method: as §2
[24] = Half life in human liver microsomes; format: ADME, microsome
[25] = target: Cytochrome P450 3A4 (Homo sapiens, UniProt P08684); experiment: Inhibition of microsomal CYP3A4 (unknown origin); format: ADME
Sequence of Cytochrome P450 3A4 (P08684 whole entry): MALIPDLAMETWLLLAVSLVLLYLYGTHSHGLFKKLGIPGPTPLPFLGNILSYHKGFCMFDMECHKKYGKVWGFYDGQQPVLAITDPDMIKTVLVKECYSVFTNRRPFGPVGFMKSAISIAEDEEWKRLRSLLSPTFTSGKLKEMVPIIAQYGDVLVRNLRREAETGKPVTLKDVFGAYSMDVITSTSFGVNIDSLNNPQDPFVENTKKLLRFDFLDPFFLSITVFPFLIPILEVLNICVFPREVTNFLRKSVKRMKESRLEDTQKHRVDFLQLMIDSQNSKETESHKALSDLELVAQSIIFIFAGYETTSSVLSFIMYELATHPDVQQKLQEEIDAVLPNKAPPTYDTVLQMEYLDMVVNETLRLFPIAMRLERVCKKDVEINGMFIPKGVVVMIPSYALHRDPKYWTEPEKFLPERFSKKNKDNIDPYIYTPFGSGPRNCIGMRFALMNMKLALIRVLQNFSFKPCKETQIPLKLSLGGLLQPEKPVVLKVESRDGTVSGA

[26] = test system: Hepatitis C virus; experiment: Antiviral activity against HCV genotype 1a infected in human HuH7 cells after 3 days by luciferase reporter assay; format: functional, cell-based, Hepacivirus hominis, subtype 1a; settings: Hepatitis C virus, subtype 1a, Huh-7, 72 h; read-out: EC50
[27] = target: hERG (Homo sapiens, UniProt Q12809); experiment: Inhibition of human ERG at 10 uM by patch clamp assay
Sequence of hERG (Q12809 whole entry): as the sequence (Q12809 whole entry) above

[28] = Oral bioavailability in Sprague-Dawley rat at 6 mg/kg by LC/MS/MS analysis; format: ADME, organism-based; settings: in vivo; summary of the method: as §2
[29] = Clearance in Sprague-Dawley rat at 6 mg/kg, po via gavage by LC-MS/MS analysis; format: ADME, organism-based; settings: in vivo
[30] = Drug uptake in Sprague-Dawley rat plasma at 6 mg/kg, po via gavage after 6 hrs by LC-MS/MS analysis; format: ADME, organism-based; summary of the method: as §1
[31] = Metabolic stability in human liver microsomes assessed as parent compound remaining after 10 mins; format: ADME, microsome; settings: read-out: Stability
[32] = Metabolic stability in rat liver microsomes assessed as parent compound remaining after 10 mins; format: ADME, microsome; settings: read-out: Stability

| Compound | EC50 [2] | half-life [5] | IC50 [6] | concentration at 6 h [8] | Papp [12] | EC50 [13] | half-life [14] | EC50 [16] | half-life [17] | logD [20] | half-life [24] | IC50 [25] | EC50 [26] | also measured |
| --- | --- | --- | --- | --- | --- | --- | --- | --- | --- | --- | --- | --- | --- | --- |
| CNC(=O)c1cccc(-c2ccc3oc(-c4ccc(F)cc4)c(C(=O)NC)c3c2)c1 | 590 nM |  |  |  |  |  |  |  |  |  |  |  |  | Ratio IC50/EC50 [1]: 2; IC50 [3]: 2200 nM |
| CNC(=O)c1c(-c2ccc(F)cc2)oc2ccc(-c3cc(C(=O)NC4(c5ncccn5)CC4)ccc3C)cc12 | 1 nM | 0.85 h | 3900 nM | 8.7 µM | 76.9 ×10⁻⁶ cm/s | 51 nM | 1.43 h | > 50000 nM | 0.767 h | 4.76 | > 2 h | 11400 nM | 2.3 nM | Ratio EC50 [4]: 4; concentration at 24 h [7]: 0.614 µM; IC50 [9]: 4800 nM; CC50 at 72 h [10]: 20000 nM; AUC [11]: 48.7 µM·h; Kp at 24 h [15]: 2.4; Tmax [18]: 4.7 h; t1/2 [19]: 5.3 h; Ratio EC50 [21]: 4; Vdss [22]: 6.1 L/kg; Cmax [23]: 6.7 µM; inhibition at 10 µM [27]: 96%; bioavailability [28]: > 100% |
| CNC(=O)c1c(-c2ccc(F)cc2)oc2ccc(-c3cc(C(=O)NC4(c5ccccn5)CC4)ccc3C)cc12 | 1.9 nM | 0.333 h | 1000 nM | 15.7 µM | 99.9 ×10⁻⁶ cm/s | 55 nM | 1.02 h | 1600 nM | 0.233 h | 5.42 | 1.8 h | 4100 nM | 2.8 nM | CL/F [29]: 14 mL/min/kg; concentration at 6 h [30]: 1.64 µM; remaining at 10 min [31]: 89%; remaining at 10 min [32]: 82% |
